Source: PubChem
SF-1 act = activators of human SF-1, primary screen, cell-based, CHO-K1, Gal4-SF-1 LBD, luciferase luminescence | activation, % at 10 µM | AID 522, 2006 | Steroidogenic factor 1 (Homo sapiens), Q13285 | actives 1.9% (n = 65,000) | CHO-K1 Gal4-SF-1 LBD luciferase reporter; % increase over DMSO SF-1-specific signal;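 active means activation above the mean activation of all tested compounds plus 3 SD, cut at about 50% in these data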
Target sequence (Q13285 whole entry, looked up, the tested form may be a part): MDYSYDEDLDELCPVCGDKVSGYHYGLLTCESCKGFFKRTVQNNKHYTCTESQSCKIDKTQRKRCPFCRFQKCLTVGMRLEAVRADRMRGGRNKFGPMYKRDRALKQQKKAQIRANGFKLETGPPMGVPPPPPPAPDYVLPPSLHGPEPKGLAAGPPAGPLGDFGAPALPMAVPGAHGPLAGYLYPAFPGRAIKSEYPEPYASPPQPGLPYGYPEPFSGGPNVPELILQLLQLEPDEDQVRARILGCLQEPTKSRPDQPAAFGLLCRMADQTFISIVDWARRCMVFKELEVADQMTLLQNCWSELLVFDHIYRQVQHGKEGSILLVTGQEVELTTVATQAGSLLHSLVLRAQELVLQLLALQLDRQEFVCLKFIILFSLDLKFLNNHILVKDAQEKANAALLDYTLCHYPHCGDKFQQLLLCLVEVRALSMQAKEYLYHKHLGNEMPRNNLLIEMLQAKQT
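Test system: CHO-K1 cells with Gal4–hSF-1 LBD chimera plus Gal4-driven luciferase; Input: 4,000 cells/well; Compound: 10 µM only; Times: 20 h compound treatment, 37 °C; Measured by: steady-glow luciferase luminescence, read after 15 min reagent incubation; Measure: percent activation versus DMSO; Control set: DMSO and mock-transfected background; Replicates: one test per compound.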
HEK293 NFkB inh = inhibitors of PMA/ionomycin-induced NF-kB reporter, primary screen, antigen receptor NF-kB inhibitor project, cell-based, HEK-293 luciferase reporter, luminescence | HEK-293 NF-kB luciferase reporter | inhibition, % at 3 µM | actives 0.21% (n = 62,000) | AID 465, 2006;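 active means inhibition above the mean of all tested compounds plus 3 SD, cut at about 40% in these data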
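Timing: 1 h pretreatment, 16 h stimulation, 37 °C; system: HEK-293 cells with stable firefly luciferase reporter driven by four HIV NF-kB elements; doses: 3 µM once, 0.30% DMSO; measured by: luciferase luminescence; control set: DMSO and 10 µM reference inhibitor; repeats: single test; reagent: PMA plus ionomycin mix as NF-kB-activating stimulus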
Jurkat viability = cytotoxicity toward Jurkat T cells, primary screen, cytotoxicity control, cell-based, Jurkat E6.1, 60K MLSMR library; Jurkat E6.1 viability, ATP luminescence, 48 h; inhibition, % at 4 µM; actives 1.2% (n = 56,000); AID 463, 2006;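 active means inhibition above the mean inhibition of all tested compounds plus 3 SD, cut at about 28% in these data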
RORa activator = activators of orphan receptor RORA, primary screen, cell-based, luminescence | Nuclear receptor ROR-alpha (Homo sapiens), P35398 | CHO-K1 Gal4-RORA LBD luciferase reporter; percent increase over mock-subtracted basal signal | activation, % at 10 µM | actives 1.5% (n = 65,000) | AID 560, 2006;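 active means activation above the mean of all tested compounds plus 3 SD, cut at about 49% in these data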
MT1-MMP txn act = MT1-MMP promoter reporter activation – cell-based, luciferase luminescence, primary screen; AID 750, 2007; activation factor at 10 µM; actives 0.16% (n = 86,000); HT1080 MT1-MMP promoter luciferase reporter, overnight; active compounds read high;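 active means activation factor of at least 2 for MT1-MMP transcription at 10 µM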
Of the large screens only hits and unclear results are named; the others gave an inactive call; ! = not confirmed by another sample. Rows were chosen to be rich in hits. Some 2.9% of all compounds tested hit in one or more screens of this group.

Cc1ccc(SCc2c(C#N)c3ccccc3n2C)cc1	none (no result: HEK293 NFkB inh, Jurkat viability)
CC1CCN(c2nc3ccc(C(=O)O)cc3s2)CC1	HEK293 NFkB inh 82.8 (no result: MT1-MMP txn act)
COC(=O)c1ccc(C(NC(=O)OCc2ccccc2)/C(=C/[C@@H](C)C(=O)N(C)Cc2ccccc2)C(F)(F)F)cc1 (some centres undefined)	none (no result: SF-1 act, HEK293 NFkB inh, Jurkat viability, RORa activator)
O=C(Cc1ccccc1)Nc1ccc2oc(-c3ccncc3)nc2c1	none
COc1ccc(NC2CC(=O)N(c3ccccc3)C2=O)cc1 (centres undefined)	SF-1 act 57
CCCOC(=O)c1ccc(NC(=O)C2CCCO2)cc1 (centres undefined)	SF-1 act 68
O=C(Nc1ccc2c(c1)OCO2)c1cnc2n(c1=O)CCS2	SF-1 act 62
O=c1c2cnn(-c3ccccc3)c2ncn1Cc1ccccc1	none
Fc1cccc(Cl)c1Cn1nnc(-c2ccc3c(c2)OCO3)n1	SF-1 act 70.5, RORa activator 56.0
O=C(CSc1nnnn1C1CC2CCC1C2)Nc1ccnc2ccccc12 (centres undefined)	HEK293 NFkB inh 58, Jurkat viability 100
Cc1cccc2[nH]c(-c3ccc(NC(=O)c4ccco4)cc3)nc12	SF-1 act 74.4
COC(=O)c1ccc(C(NC(=O)OCc2ccccc2)/C(=C/[C@@H](C)C(=O)NCc2cccnc2)c2cccnc2)cc1 (some centres undefined)	none (no result: SF-1 act, HEK293 NFkB inh, Jurkat viability, RORa activator)
CC(=O)N1CCc2c(sc(NC(=O)c3ccc(S(=O)(=O)N(C)C)cc3)c2C#N)C1	none
CCCn1[nH]cc(SC)c(=O)c1=O	none
CC(=Nc1cccc(O)c1)c1sc2ccccc2c1O	SF-1 act 94 (no result: HEK293 NFkB inh, Jurkat viability)
COc1cccc(-c2nc(CS(=O)CC(=O)NCc3ccccc3)c(C)o2)c1 (centres undefined)	none
CCOc1ccccc1C1CC(c2ccc(Br)cc2)Nc2nc(N)nn21 (centres undefined)	none
Cc1ccccc1-c1nc2cc(N)ccc2o1	SF-1 act 58
O=C(Nc1cccc(-c2nnc(-c3ccccc3)o2)c1)c1ccc(Br)o1	SF-1 act 67.0
NC(=O)C1CCN(C(=O)CSc2nc3c(c(-c4ccccc4)n2)CCCC3)CC1	none
COc1cc(OC)c(C2N(c3ccc(Cl)cc3)C(=O)C3CCCN32)cc1OC (centres undefined)	none
Cn1c(=O)c(C(=O)Nc2ccccn2)c(O)c2ccccc21	none
O=C(Nc1ccc(Cl)cc1)OCCn1nnnc1C(c1ccccc1Cl)N1CCOCC1 (centres undefined)	none (no result: SF-1 act, HEK293 NFkB inh, Jurkat viability, RORa activator)
O=C1CC(Nc2ccc(N3CCOCC3)cc2)C(=O)N1c1ccccc1 (centres undefined)	none (no result: SF-1 act, HEK293 NFkB inh, Jurkat viability, RORa activator)
O=C(c1ccc2nc(N3CCOCC3)sc2c1)N1CCN(C(=O)c2ccco2)CC1	none
O=C(C1COc2ccccc2O1)N1CCc2ccccc21 (centres undefined)	SF-1 act 54.0
Cn1c2ccccc2c2ncn(CCC3=CCCCC3)c(=O)c21	SF-1 act 50.6
COC(=O)c1ccc(C(NC(=O)OCc2ccccc2)/C(F)=C/[C@@H](C)C(=O)NCCN2CCOCC2)cc1 (some centres undefined)	none (no result: SF-1 act, HEK293 NFkB inh, Jurkat viability, RORa activator)
COc1cc(-c2nnc3sc(-c4ccccn4)nn23)cc(OC)c1OC	none
c1ccc(CNc2ncnc3c2ncn3C2CCCCO2)cc1 (centres undefined)	SF-1 act 60, RORa activator 68 (no result: Jurkat viability)
O=C(c1cccc(OC(F)F)c1)N1CCN(c2ncccn2)CC1	none
CC1CC1C(=O)OCc1cc(=O)n2cc(Br)ccc2n1 (centres undefined)	SF-1 act 55
CCOC(=O)c1c(C)oc2cc3c(C(=O)OCC)c(C)oc3cc12	none (no result: SF-1 act, HEK293 NFkB inh, Jurkat viability, RORa activator)
COc1ccccc1Cn1c2nc3ccccc3nc2c2c(=O)n(CC(C)C)cnc21	none (no result: HEK293 NFkB inh, Jurkat viability)
Clc1ccc2nc(N3CCCCC3)[nH]c2c1	none
COc1cc(NC(=O)c2cc3nc(C)cc(C)n3n2)c(OC)cc1Cl	SF-1 act 58, RORa activator 86
Cc1cc(C)c2c(N)c(C(=O)Nc3nccs3)sc2n1	none (no result: MT1-MMP txn act)
CC(=O)NC(C)C(=O)OCc1ccc(Cl)cc1Cl (centres undefined)	none
O=C(Nc1ccc2c(c1)OCCO2)NC12CC3CC(CC(C3)C1)C2	SF-1 act 74.8, RORa activator 77.1
CCN(CC)CCCN1C(=O)C(O)=C(C(=O)c2cccs2)C1c1ccccn1 (centres undefined)	none
COc1ccc(CCNC(=O)CSc2nnc(-c3ccc(F)cc3)o2)cc1OC	none
CNC(=O)[C@@]1(Cc2ccccc2)C=C[C@@H](C)N1C(C)=O	none (no result: SF-1 act, HEK293 NFkB inh, Jurkat viability, RORa activator)
COc1ccccc1-n1c(SCC(=O)NC2CCCCC2)nc2c(c1=O)SCC2	none
COc1ccc(-c2cc(N)n(S(=O)(=O)c3c(F)c(F)c(F)c(F)c3F)n2)cc1OC	Jurkat viability 88
Cc1ccc(C)c(NC(=O)CC(NCCCN2CCOCC2)C(=O)O)c1 (centres undefined)	none
Clc1ccc2nc(N3CCCCC3)sc2c1	SF-1 act 65
O=C(N1CCN(c2ccccn2)CC1)N1c2ccccc2Sc2ccccc21	Jurkat viability 69.3
COc1ccc(-c2cc(-c3cc(F)ccc3O)[nH]n2)cc1OC	MT1-MMP txn act 2.3
CCCC[C@@H]1C[C@H]1C(NC(=O)Cc1ccccc1)c1ccc(Cl)cc1 (some centres undefined)	none (no result: SF-1 act, HEK293 NFkB inh, Jurkat viability, RORa activator)
O=c1c2ccccc2nc2sc3ccccc3n12	SF-1 act 57, RORa activator 60
CCOc1ccc(-c2[nH]ncc2-c2ccc(OC)c(OC)c2)c(O)c1	Jurkat viability 91.5
CCN(CCNC(=O)C1CCN(S(=O)(=O)c2cccc3cccnc23)CC1)c1ccccc1	none
COc1ccc(N=Cc2c(O)[nH]c3ccccc23)cc1	none (no result: SF-1 act, HEK293 NFkB inh, Jurkat viability, RORa activator)
O=C(Nc1ccc2c(c1)OCCO2)c1ccc(Br)o1	SF-1 act 58.8 (no result: HEK293 NFkB inh, Jurkat viability)
O=S(=O)(Nc1cnc2ccccc2c1)N1CCCCCC1	none
OCCN(Cc1ccccc1)Cc1ccc(Cl)cc1Cl	none (no result: SF-1 act, HEK293 NFkB inh, Jurkat viability, RORa activator)
CCOC(=O)c1[nH]c(C)c(C(=O)Nc2ccccc2F)c1C	SF-1 act 82.6, Jurkat viability 88.6, RORa activator 110.5
CC(=O)C(C)Oc1ccc2c3c(c(=O)oc2c1)CCCC3 (centres undefined)	none
COc1ccc(Cn2c(C3CC3)nc3ccc(NC(=O)c4ccco4)cc3c2=O)cc1	SF-1 act 59.2
O=C(Nc1cccc2nsnc12)c1cccs1	RORa activator 78.2!
CCC(=O)Nc1ccc2nc(C3CC3)n(Cc3ccccc3)c(=O)c2c1	SF-1 act 62.7
Cc1cccn2cc(-c3ccccc3)nc12	RORa activator 75.8
CC(C)(C)NC(=O)NC(=O)COc1ccccc1C#N	SF-1 act 60
COc1ccc(NC(=O)c2sc(SC)nc2N)cc1	SF-1 act 60.6, RORa activator 62.2
CCOc1cccc(-c2nnc3sc(-c4cccs4)nn23)c1	none (no result: HEK293 NFkB inh, Jurkat viability)
Brc1cccc(-c2n[nH]c(-c3ccccc3)n2)c1	SF-1 act 65.2, RORa activator 83.0
Cc1cc(C(=O)NC2=NCCS2)cs1	SF-1 act 53
CCCn1cnc2c(cnn2-c2ccc(F)cc2)c1=O	SF-1 act 52.4
COC(=O)N1CC(=O)N(OC)C1c1ccc(Cl)cc1Cl (centres undefined)	none
